Data published in the M2OR odorant receptor database.
Substitutions are numbered along the chain they refer to.

Experiments:
Conditions in all cases: stereoisomer not certain
[1] = target: T1, OR4S2 (Homo sapiens) (UniProt Q8NH73)
T1 sequence (whole entry): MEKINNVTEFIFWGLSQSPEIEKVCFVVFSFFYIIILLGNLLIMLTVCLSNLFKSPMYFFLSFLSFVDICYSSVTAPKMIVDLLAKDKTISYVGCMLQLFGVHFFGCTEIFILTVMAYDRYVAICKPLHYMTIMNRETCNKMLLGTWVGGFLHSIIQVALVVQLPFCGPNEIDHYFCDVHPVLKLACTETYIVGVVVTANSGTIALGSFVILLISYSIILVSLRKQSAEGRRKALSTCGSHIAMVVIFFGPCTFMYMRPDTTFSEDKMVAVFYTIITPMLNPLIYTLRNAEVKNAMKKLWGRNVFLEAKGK
Summary of the method: (§1)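 Values were gathered from published papers (main text and supplementary material), with extra details requested from the original authors when needed, and checked for typos and inconsistencies. Each receptor–molecule pair is called responsive (active) if the original authors judged the measured signal statistically different from baseline, and non-responsive (inactive) otherwise. Assay methods varied by source, often transient mammalian cell-line luciferase assays. Recorded details include cell line, G-protein, co-transfected protein and tags.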

[2] = target: T2, OR4X1 (Homo sapiens) (UniProt Q8NH49)
T2 sequence (whole entry): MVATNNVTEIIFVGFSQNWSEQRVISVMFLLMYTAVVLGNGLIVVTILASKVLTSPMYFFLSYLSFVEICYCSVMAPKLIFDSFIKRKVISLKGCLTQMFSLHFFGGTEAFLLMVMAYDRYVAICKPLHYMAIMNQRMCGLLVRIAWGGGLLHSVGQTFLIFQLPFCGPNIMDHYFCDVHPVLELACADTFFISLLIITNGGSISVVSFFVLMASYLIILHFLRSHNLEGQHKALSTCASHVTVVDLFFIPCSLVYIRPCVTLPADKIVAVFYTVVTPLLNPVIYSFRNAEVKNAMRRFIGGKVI
Summary of the method: as §1

[3] = target: T3, OR4X2 (Homo sapiens) (UniProt Q8NGF9)
T3 sequence (whole entry): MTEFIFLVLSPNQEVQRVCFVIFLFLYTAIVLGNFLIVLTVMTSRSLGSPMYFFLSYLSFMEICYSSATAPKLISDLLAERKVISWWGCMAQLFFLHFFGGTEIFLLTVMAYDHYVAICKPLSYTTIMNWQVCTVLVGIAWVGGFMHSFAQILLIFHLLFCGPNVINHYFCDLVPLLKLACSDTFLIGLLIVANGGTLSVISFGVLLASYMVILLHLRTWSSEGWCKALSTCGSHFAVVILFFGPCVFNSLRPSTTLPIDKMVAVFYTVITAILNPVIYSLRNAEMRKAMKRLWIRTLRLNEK
Summary of the method: as §1

[4] = target: T4, OR51A2 (Homo sapiens) (UniProt Q8NGJ7)
T4 sequence (whole entry): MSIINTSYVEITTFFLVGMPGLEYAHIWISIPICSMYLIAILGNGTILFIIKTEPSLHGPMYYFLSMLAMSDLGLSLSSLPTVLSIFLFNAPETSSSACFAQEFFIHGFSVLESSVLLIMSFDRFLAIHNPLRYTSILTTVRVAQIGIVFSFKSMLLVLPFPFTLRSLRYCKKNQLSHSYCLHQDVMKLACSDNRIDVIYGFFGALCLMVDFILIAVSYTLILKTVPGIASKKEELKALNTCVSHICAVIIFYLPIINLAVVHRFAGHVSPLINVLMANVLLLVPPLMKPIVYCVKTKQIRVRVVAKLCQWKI
Summary of the method: as §1

[5] = target: T5, OR51A4 (Homo sapiens) (UniProt Q8NGJ6)
T5 sequence (whole entry): T4 sequence (whole entry) with G59E, T94I, S97N, S167N, P227L, E235Q, G267R, M288T, K289N, W311R
Summary of the method: as §1

[6] = target: T6, OR51A7 (Homo sapiens) (UniProt Q8NH64)
T6 sequence (whole entry): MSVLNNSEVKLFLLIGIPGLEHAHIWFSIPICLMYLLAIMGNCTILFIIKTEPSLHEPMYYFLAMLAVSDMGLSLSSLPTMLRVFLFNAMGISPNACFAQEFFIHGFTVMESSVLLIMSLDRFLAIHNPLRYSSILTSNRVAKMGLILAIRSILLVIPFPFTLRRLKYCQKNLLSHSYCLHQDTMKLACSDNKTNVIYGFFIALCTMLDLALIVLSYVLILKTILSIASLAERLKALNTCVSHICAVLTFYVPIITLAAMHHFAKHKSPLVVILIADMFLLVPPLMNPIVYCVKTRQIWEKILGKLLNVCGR
Summary of the method: as §1

[7] = target: T7, OR51B2 (Homo sapiens) (UniProt Q9Y5P1)
T7 sequence (whole entry): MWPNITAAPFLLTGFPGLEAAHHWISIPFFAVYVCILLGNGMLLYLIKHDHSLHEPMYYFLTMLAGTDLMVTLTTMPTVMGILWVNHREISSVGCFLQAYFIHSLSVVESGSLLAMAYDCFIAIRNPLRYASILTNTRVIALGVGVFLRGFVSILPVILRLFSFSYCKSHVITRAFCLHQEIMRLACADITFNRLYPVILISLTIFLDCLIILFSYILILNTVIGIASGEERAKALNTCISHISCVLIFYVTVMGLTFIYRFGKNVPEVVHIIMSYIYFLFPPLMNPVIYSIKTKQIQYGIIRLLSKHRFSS
Summary of the method: as §1

[8] = target: T8, OR51B4 (Homo sapiens) (UniProt Q9Y5P0)
T8 sequence (whole entry): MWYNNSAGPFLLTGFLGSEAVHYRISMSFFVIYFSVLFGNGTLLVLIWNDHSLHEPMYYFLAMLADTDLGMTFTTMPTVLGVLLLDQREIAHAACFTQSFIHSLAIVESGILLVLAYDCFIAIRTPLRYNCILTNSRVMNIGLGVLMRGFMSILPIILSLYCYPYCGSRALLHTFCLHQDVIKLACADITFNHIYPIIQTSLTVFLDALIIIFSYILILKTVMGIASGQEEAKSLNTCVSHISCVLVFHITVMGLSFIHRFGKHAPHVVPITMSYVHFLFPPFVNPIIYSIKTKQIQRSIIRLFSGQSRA
Summary of the method: as §1

[9] = target: T9, OR51B5 (Homo sapiens) (UniProt Q9H339)
T9 sequence (whole entry): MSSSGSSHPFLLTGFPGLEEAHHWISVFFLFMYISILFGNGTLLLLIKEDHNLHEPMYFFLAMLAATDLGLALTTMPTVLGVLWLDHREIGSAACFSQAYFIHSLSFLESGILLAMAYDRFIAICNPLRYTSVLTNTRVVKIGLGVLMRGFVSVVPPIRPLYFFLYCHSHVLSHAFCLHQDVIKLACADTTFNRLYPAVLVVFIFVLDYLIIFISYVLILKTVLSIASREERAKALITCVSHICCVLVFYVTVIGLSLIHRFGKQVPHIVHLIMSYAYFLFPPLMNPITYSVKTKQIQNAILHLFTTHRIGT
Summary of the method: as §1

[10] = target: T10, OR51B6 (Homo sapiens) (UniProt Q9H340)
T10 sequence (whole entry): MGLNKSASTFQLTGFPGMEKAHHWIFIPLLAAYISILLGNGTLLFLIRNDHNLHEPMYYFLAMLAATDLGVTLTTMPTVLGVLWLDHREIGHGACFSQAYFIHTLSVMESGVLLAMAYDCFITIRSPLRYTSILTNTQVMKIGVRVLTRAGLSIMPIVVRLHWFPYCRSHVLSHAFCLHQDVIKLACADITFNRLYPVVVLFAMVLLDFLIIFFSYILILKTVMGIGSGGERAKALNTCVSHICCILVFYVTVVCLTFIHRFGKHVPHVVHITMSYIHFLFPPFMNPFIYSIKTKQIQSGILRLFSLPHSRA
Summary of the method: as §1

[11] = target: T11, OR51D1 (Homo sapiens) (UniProt Q8NGF3)
T11 sequence (whole entry): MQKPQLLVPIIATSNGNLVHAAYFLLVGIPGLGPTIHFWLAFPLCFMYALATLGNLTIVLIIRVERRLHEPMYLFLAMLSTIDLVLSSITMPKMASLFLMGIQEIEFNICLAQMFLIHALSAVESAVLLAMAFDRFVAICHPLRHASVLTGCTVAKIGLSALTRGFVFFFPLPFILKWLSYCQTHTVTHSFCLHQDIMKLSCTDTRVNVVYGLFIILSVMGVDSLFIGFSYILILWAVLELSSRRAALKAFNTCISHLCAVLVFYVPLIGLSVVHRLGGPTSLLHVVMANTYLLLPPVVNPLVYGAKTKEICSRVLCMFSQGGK
Summary of the method: as §1

[12] = target: T12, OR51E1 (Homo sapiens) (UniProt Q8TCB6)
T12 sequence (whole entry): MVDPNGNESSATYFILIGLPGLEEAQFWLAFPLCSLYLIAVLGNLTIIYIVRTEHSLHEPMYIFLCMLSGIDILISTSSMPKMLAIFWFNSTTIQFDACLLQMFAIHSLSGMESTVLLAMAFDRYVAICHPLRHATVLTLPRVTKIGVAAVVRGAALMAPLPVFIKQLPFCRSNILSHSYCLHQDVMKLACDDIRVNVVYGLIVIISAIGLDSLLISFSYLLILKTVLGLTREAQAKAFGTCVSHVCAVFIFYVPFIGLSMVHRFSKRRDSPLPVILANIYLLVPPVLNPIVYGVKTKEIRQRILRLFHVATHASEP
Summary of the method: as §1

[13] = target: T13, OR51E2 (Homo sapiens) (UniProt Q9H255)
T13 sequence (whole entry): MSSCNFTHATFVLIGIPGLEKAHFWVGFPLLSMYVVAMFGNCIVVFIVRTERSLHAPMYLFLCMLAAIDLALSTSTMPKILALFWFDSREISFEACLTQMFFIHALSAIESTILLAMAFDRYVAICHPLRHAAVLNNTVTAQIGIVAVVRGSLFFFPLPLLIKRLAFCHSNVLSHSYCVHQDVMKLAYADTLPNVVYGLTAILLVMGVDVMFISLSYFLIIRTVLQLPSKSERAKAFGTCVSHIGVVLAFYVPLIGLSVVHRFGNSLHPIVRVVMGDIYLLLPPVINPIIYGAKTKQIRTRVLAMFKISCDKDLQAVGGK
Summary of the method: as §1

[14] = target: T14, OR51F1 (Homo sapiens) (UniProt A6NGY5)
T14 sequence (whole entry): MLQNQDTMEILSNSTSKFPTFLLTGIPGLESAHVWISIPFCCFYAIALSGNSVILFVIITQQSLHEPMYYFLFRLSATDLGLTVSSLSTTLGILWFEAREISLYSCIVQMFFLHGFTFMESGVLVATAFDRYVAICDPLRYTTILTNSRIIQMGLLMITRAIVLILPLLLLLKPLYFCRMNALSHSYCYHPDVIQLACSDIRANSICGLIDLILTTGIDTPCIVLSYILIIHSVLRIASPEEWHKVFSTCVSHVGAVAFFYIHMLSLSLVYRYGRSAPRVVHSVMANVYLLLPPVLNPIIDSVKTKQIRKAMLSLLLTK
Summary of the method: as §1

[15] = target: T15, OR51F2 (Homo sapiens) (UniProt Q8NH61)
T15 sequence (whole entry): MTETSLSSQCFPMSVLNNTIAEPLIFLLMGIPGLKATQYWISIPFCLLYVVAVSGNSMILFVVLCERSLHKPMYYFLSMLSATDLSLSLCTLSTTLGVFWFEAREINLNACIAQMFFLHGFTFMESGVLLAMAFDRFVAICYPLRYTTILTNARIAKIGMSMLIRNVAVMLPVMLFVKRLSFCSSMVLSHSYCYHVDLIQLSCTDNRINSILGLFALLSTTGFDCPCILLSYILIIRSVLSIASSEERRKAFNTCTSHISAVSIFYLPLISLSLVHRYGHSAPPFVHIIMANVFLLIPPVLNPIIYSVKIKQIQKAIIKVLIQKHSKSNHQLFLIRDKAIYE
Summary of the method: as §1

[16] = target: T16, OR51G1 (Homo sapiens) (UniProt Q8NGK1)
T16 sequence (whole entry): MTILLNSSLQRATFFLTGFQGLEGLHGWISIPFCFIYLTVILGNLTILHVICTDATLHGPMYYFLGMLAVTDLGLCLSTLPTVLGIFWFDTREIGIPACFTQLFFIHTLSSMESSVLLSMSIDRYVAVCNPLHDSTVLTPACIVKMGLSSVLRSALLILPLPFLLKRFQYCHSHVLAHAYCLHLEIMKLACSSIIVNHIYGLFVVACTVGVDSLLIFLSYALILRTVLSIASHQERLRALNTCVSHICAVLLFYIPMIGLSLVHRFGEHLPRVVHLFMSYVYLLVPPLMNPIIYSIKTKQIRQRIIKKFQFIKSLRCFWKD
Summary of the method: as §1

[17] = target: T17, OR51G2 (Homo sapiens) (UniProt Q8NGK0)
T17 sequence (whole entry): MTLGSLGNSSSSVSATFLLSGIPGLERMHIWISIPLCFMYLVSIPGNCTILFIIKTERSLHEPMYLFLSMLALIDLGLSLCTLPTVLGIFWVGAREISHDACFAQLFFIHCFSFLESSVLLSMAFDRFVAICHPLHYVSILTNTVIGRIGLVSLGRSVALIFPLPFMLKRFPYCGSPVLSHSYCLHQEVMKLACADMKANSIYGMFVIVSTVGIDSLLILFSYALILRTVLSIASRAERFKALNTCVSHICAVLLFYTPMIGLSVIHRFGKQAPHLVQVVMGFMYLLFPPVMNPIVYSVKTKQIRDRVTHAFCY
Summary of the method: as §1

[18] = target: T18, OR51I1 (Homo sapiens) (UniProt Q9H343)
T18 sequence (whole entry): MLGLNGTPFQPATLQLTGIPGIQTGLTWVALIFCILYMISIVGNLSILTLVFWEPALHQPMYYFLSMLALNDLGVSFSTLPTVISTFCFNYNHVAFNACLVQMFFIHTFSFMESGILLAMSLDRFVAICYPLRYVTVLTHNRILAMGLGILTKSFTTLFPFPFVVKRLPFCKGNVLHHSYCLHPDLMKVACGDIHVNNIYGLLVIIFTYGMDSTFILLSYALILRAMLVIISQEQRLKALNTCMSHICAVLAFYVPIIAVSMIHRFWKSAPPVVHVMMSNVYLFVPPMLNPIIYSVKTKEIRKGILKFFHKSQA
Summary of the method: as §1

Measured: odorant receptor agonist call

CC(CO)CS (stereo not drawn)
inactive: all assays above
